Measured values gathered from unrelated publications.

| SMILES | host | sample | route | dose | notes | measurement | result |
| --- | --- | --- | --- | --- | --- | --- | --- |
| CCN(CC)CCCC[C@H](NC(=O)[C@H](CC(C)C)NC(=O)[C@H](C)NC(=O)[C@H](Cc1ccccc1)NC(=O)c1ccc(C(C)(C)C)cc1)C(=O)N[C@@H](CO)C(=O)OC | male Swiss mouse | blood | intravenous | 3 mg/kg | – | AUC(0-t) | 1890 ng·h/mL |
| C[C@]12CC[C@H](O)CC1=CC[C@@H]1[C@@H]2CC[C@]2(C)C(n3cnc4ccccc43)=CC[C@@H]12.Cl | mouse | plasma | intravenous | 1 mg/kg | – | AUC(0-t) | 44.3 ng·h/mL |
| CN[C@H](CC(C)C)C(=O)N[C@H]1C(=O)N[C@@H](CC(N)=O)C(=O)N[C@H]2C(=O)NC3C(=O)N[C@H](C(=O)N[C@H](C(=O)NCCC[N+](C)(C)C)c4cc(O)cc(O)c4-c4cc3ccc4O)[C@H](O)c3ccc(c(Cl)c3)Oc3cc2cc(c3OC2OC(CO)C(O)[C@H](O)[C@@H]2O[C@H]2CC(C)(NCc3ccc(-c4ccc(Cl)cc4)cc3)[C@H](O)[C@H](C)O2)Oc2ccc(cc2Cl)[C@H]1O (some centres unmarked) | mouse | plasma | intravenous | 10 mg/kg | – | AUC | 81100 ng·h/mL |
| Cc1cc(C)nc(Nc2ncc(C(=O)NCCc3c(C)[nH]c4ccccc34)cn2)c1 | C57BL/6 mouse | plasma | intraperitoneal | 4.4 mg/kg | – | AUC(0-inf) | 155 ng·h/mL |
| C[C@]12CC[C@H](n3ccnc3)CC1=CC[C@@H]1[C@@H]2CC[C@]2(C)C(n3cnc4ccccc43)=CC[C@@H]12.Cl | male CD-1 mouse | plasma | oral | 10 mg/kg | – | AUC(0-t) | 22600 ng·h/mL |
| NCC(=O)Nc1ccc(-n2nc(C(F)(F)F)cc2-c2ccc3c(ccc4ccccc43)c2)cc1 | mouse | plasma | oral | 80 mg/kg | single dose | AUC(0-t) | 41400 ng·h/mL |
| CCC[C@@](N)(CO)CCc1ccc(OCCCCCC(C)C)cc1 | mouse | plasma | intraperitoneal | 10 mg/kg | – | AUC(0-t) | 1.06 µM·h |
| CN1CCCCC1Cn1cc(C(=O)c2cc([N+](=O)[O-])ccc2I)c2ccccc21 (racemic) | mouse | plasma | oral | 25 mg/kg | – | AUC | 1230 ng·h/mL |
